Assay results taken from ChEMBL document CHEMBL1158162, “Identifying structural features on 1,1-diphenyl-hexahydro-oxazolo[3,4-a]pyrazin-3-ones critical for Neuropeptide S antagonist activity” (2008).

Experiments:
[1] = Antagonist activity at NPS Ile107 mutant receptor expressed in RD-HGA16 cells assessed by calcium mobilization by FlexStation assay; format: functional
In short: (§1)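 Cells loaded with calcium3 dye for 1 h; calcium mobilization read on FlexStation. Compounds tested separately for intrinsic activity and for inhibition of NPS. Ke from an 8-point half-log NPS concentration-response run with and without one compound concentration, at least two concentrations giving at least four-fold rightward EC50 shift; Ke = [L]/(DR-1). Mean ± SE, at least three independent experiments.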

[2] = Antagonist activity at NPS Asn107 mutant receptor expressed in RD-HGA16 cells assessed by calcium mobilization by FlexStation assay; format: functional; in short: as §1
RD-HGA16 = assay: Ratio of Ke for NPS Asn107 mutant receptor to Ke for NPS Ile107 mutant receptor expressed in RD-HGA16 cells; format: cell-based
[3] = Antagonist activity at NPS Ile107 mutant receptor expressed in RD-HGA16 cells; format: functional; in short: as §1
[4] = Antagonist activity at NPS Asn107 mutant receptor expressed in RD-HGA16 cells; format: functional; in short: as §1

SMILES	Ke [1] [nM]	Kb ([1]; RD-HGA16) [nM]	Ke [2] [nM]	Kb ([2]; RD-HGA16) [nM]	Ratio Ke (RD-HGA16)	Kb [3] [nM]	Kb [4] [nM]
O=C(NCc1ccc(F)cc1)N1CCN2C(=O)OC(c3ccccc3)(c3ccccc3)C2C1 (stereo unspecified)	13.7	27.9	52	16.9	3.8	27.9	16.9
O=C(NCCCc1ccccc1)N1CCN2C(=O)OC(c3ccccc3)(c3ccccc3)C2C1 (stereo unspecified)	309		417		1.3		
CN(Cc1ccc(F)cc1)C(=O)N1CCN2C(=O)OC(c3ccccc3)(c3ccccc3)C2C1 (stereo unspecified)	214		588		2.8		
O=C(O)CNC(=O)N1CCN2C(=O)OC(c3ccccc3)(c3ccccc3)C2C1 (stereo unspecified)	> 4000		> 4000				
CCOC(=O)CNC(=O)N1CCN2C(=O)OC(c3ccccc3)(c3ccccc3)C2C1 (stereo unspecified)	726		1260		1.7		
O=C(COc1ccc(F)cc1)N1CCN2C(=O)OC(c3ccccc3)(c3ccccc3)C2C1 (stereo unspecified)	244		267		1.1		
O=C(NCCCCc1ccccc1)N1CCN2C(=O)OC(c3ccccc3)(c3ccccc3)C2C1 (stereo unspecified)	537		437		0.8		
CN1CCN2C(=O)OC(c3ccccc3)(c3ccccc3)C2C1 (stereo unspecified)	> 4000		> 4000				
O=C(CCc1ccc(F)cc1)N1CCN2C(=O)OC(c3ccccc3)(c3ccccc3)C2C1 (stereo unspecified)	339		460		1.4		
N[C@H](Cc1ccccc1)C(=O)N1CCN2C(=O)OC(c3ccccc3)(c3ccccc3)C2C1 (stereo partly specified)	911		4640		5.1		
O=C(NCCc1ccc2c(c1)OCO2)N1CCN2C(=O)OC(c3ccccc3)(c3ccccc3)C2C1 (stereo unspecified)	567		690		1.2		
O=C1OC(c2ccccc2)(c2ccccc2)C2CN(C(=S)NCCN3CCCCC3)CCN12 (stereo unspecified)	280		354		1.3		
O=C(NCc1ccccc1)N1CCN2C(=O)OC(c3ccccc3)(c3ccccc3)C2C1 (stereo unspecified)	9.9		47		4.8	32.6	21.7
O=C(OCc1ccccc1)N1CCN2C(=O)OC(c3ccccc3)(c3ccccc3)C2C1 (stereo unspecified)	354		353		1		
O=C(NCCN1CCCCC1)N1CCN2C(=O)OC(c3ccccc3)(c3ccccc3)C2C1 (stereo unspecified)	109		490		4.5		
O=C1OC(c2ccccc2)(c2ccccc2)C2CN(CCCCc3ccc(F)cc3)CCN12 (stereo unspecified)	1110		1100		1		
O=C1OC(c2ccccc2)(c2ccccc2)C2CN(C(=S)NCCN3CCOCC3)CCN12 (stereo unspecified)	3760		2560		0.7		
O=C(NCCc1ccc(F)cc1)N1CCN2C(=O)OC(c3ccccc3)(c3ccccc3)C2C1 (stereo unspecified)	321		326		1		
C[C@@H](NC(=O)N1CCN2C(=O)OC(c3ccccc3)(c3ccccc3)C2C1)c1ccccc1 (stereo partly specified)	317		229		0.7		
